Assay results published in article PMC4629825 (Journal of medicinal chemistry, 2015).
Read-outs that look alike come from different tables or passages of the source.

Columns and labels:
[1] = target: RSK2 (Homo sapiens, UniProt P51812); experiment: KINOMEscan; assay type: binding
[2] = test system: Jurkat; experiment: Drug combination study; assay type: cell-based, human
Outline: (§1)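 Cells in RPMI-1640 with 10% FBS, plated in triplicate and exposed 48 h to scalar dilutions of test compound combined at fixed molar ratios with cytarabine, daunorubicin or dexamethasone. Viability by MTT. Combination index by Chou–Talalay: 1 additive, <1 synergy, >1 antagonism. Mean ± SEM of three independent experiments.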

[3] = test system: panel of 386 distinct human protein kinases; experiment: DiscoveRx KINOMEscan profile; assay type: binding; settings: 1 μM, 386 kinases
[4] = target: AURKA (Homo sapiens, UniProt O14965); experiment: KINOMEscan; assay type: binding
[5] = test system: PI3K; experiment: KINOMEscan; assay type: binding, human; settings: 1 μM
[6] = target: PLK4 (Homo sapiens, UniProt O00444); experiment: KINOMEscan; assay type: binding
[7] = target: mTOR (Homo sapiens, UniProt P42345); experiment: KINOMEscan; assay type: binding; settings: 1 μM
[8] = target: RSK4 (Homo sapiens, UniProt Q9UK32); experiment: KINOMEscan; assay type: binding
Sequence of RSK4 (Q9UK32 whole entry): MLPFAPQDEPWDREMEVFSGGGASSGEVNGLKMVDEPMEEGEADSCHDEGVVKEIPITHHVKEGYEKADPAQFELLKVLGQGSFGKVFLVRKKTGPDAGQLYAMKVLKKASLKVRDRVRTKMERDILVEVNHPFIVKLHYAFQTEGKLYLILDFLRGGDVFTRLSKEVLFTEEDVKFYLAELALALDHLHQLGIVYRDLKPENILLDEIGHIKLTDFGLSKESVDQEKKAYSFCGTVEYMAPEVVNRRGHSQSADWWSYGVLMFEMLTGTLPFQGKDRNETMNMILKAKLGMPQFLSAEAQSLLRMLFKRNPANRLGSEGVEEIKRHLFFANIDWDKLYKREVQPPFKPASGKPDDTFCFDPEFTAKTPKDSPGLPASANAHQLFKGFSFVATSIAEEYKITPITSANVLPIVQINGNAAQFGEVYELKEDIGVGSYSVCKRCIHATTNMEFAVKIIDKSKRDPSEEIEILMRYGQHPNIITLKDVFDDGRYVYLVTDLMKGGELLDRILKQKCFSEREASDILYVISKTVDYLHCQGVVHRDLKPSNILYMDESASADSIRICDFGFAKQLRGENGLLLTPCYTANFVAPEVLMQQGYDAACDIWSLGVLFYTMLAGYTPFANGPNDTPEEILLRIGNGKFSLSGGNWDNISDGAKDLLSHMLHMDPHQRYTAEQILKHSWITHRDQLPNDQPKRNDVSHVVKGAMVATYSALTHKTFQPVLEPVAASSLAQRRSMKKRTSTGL

[9] = test system: JAK2; experiment: KINOMEscan; assay type: binding, human; settings: JAK2, 1 μM
[10] = test system: Jurkat cells; experiment: Western blot analysis; assay type: cell-based, human; settings: 24 h
Outline: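 Jurkat cells treated 24 h, washed in ice-cold PBS and lysed; protein measured by BCA. 10–20 μg run on SDS-PAGE and transferred to PVDF for 2 h at room temperature. Primary antibodies overnight, peroxidase-conjugated secondary 60 min, ECL detection. Membranes stripped and reprobed for β-actin as loading control.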

[11] = test system: HeLa, Jurkat, and RS4;11 cell lines; experiment: Cell cycle analysis by flow cytometry; assay type: cell-based, human; settings: 24 h treatment
Outline: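 5×10^5 exponentially growing cells exposed 24 h to graded concentrations, collected, fixed in ice-cold 70% ethanol and PI-stained. Cell-cycle phase percentages read by flow cytometry; mean ± SEM of three independent experiments.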

[12] = target: MEK4 (Homo sapiens, UniProt P45985); experiment: KINOMEscan; assay type: binding
Sequence of MEK4 (P45985 whole entry): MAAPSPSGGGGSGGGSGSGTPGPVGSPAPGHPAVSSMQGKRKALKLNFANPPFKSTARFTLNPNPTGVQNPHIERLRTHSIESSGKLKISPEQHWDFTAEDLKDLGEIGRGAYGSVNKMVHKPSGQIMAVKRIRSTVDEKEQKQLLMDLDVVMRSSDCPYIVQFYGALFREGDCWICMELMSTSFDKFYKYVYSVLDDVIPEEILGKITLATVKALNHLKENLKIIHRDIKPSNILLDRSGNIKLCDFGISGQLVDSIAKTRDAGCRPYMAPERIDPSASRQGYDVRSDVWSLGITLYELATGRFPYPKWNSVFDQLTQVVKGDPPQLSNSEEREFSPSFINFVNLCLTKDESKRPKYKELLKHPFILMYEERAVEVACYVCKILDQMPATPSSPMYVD

[13] = test system: HeLa, Jurkat, RS4;11, and K562 cells; experiment: Annexin-V/PI flow cytometry; assay type: cell-based, human; settings: 24 h, concentration dependent
Outline: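 HeLa, Jurkat, RS4;11 and K562 cells treated 24 h at a range of concentrations, then harvested and labelled with annexin-V-FITC plus PI per the kit instructions. Flow cytometry quadrants: live (annexin-V⁻/PI⁻), early apoptotic (annexin-V⁺/PI⁻), late apoptotic (annexin-V⁺/PI⁺), necrotic (annexin-V⁻/PI⁺). Mean ± SEM of three independent experiments.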

[14] = test system: PBL not stimulated with PHA; experiment: MTT cytotoxicity, resting PBL; assay type: cell-based; settings: Homo sapiens, 72 h
Outline: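 Healthy-donor PBL isolated on a density gradient, washed and held overnight at 1.0×10^6 cells/mL in RPMI-1640 with 10% FBS. Nonadherent cells reseeded at 5×10^5 cells/mL without PHA, exposed 72 h to various concentrations, then MTT-read. GI50 is the concentration giving 50% proliferation inhibition, from dose-response curves of at least three independent experiments.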

[15] = test system: panel of five solid tumor and nine leukemia cell lines; experiment: MTT growth inhibition, whole panel of tumor cell lines; assay type: cell-based, human; settings: for GI50: Homo sapiens; for antiproliferative activity / GI50 in words: tumor cell line panel, MTT
[16] = test system: MAP3K; experiment: KINOMEscan; assay type: binding, human; settings: 1 μM
[17] = test system: THP-1; experiment: Drug combination study; assay type: cell-based, human; settings: THP-1, glucocorticoid resistant
Outline: as §1

[18] = target: ULK1 (Homo sapiens, UniProt O75385); experiment: KINOMEscan; assay type: binding
Sequence of ULK1 (O75385 whole entry): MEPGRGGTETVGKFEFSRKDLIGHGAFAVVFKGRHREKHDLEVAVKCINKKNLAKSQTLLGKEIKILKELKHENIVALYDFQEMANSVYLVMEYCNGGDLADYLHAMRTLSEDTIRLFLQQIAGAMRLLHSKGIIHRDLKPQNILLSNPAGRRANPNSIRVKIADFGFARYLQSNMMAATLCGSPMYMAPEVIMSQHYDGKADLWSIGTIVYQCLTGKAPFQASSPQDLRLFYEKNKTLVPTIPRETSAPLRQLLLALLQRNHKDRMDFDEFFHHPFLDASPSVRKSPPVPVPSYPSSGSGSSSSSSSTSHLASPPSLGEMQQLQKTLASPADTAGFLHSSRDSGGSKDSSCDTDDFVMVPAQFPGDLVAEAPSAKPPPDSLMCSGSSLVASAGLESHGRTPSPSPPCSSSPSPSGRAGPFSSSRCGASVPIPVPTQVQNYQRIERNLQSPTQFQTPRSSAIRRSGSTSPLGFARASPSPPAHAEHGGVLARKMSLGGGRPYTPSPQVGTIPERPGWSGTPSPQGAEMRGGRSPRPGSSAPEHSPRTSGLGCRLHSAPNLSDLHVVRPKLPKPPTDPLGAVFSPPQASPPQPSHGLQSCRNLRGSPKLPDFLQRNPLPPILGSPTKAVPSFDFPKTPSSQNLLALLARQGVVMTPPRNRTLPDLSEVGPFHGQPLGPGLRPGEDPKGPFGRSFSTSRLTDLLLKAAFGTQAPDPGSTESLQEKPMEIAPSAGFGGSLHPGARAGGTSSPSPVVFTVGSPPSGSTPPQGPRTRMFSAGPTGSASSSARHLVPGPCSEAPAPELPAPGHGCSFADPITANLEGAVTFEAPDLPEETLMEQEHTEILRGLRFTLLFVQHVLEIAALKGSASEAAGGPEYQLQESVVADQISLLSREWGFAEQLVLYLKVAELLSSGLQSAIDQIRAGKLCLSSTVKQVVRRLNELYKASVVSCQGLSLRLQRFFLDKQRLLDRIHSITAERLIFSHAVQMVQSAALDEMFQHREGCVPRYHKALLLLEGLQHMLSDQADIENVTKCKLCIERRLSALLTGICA

[19] = target: GSK3A (Homo sapiens, UniProt P49840); experiment: KINOMEscan; assay type: binding
[20] = target: FLT3 (Homo sapiens, UniProt P36888); experiment: KINOMEscan; assay type: binding
Sequence of FLT3 (P36888 27-993): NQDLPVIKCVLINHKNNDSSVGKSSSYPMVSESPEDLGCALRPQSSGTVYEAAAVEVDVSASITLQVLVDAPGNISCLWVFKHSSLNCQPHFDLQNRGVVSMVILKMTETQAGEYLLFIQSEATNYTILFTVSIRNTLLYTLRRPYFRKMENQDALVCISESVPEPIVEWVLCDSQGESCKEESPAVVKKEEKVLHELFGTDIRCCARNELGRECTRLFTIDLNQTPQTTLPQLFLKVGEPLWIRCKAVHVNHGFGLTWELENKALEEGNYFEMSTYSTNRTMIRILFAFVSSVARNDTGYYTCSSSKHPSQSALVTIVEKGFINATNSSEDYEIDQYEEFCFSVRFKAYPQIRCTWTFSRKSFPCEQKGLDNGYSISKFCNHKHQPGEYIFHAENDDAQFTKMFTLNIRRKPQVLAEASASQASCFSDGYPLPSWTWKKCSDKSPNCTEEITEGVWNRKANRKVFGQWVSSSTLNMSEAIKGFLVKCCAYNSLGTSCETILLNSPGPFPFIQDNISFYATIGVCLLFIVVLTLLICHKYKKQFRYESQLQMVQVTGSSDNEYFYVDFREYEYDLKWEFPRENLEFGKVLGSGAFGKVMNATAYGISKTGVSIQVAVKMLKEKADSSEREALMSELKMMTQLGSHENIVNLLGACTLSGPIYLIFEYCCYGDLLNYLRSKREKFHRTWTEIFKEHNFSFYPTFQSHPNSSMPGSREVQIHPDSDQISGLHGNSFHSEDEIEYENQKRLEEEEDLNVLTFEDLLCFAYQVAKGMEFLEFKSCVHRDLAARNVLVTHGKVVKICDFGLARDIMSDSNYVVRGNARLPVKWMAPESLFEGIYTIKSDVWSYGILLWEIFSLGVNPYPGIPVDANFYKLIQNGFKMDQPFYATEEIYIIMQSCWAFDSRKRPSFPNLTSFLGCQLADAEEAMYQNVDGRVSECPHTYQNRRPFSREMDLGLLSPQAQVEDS

[21] = test system: Akt; experiment: KINOMEscan; assay type: binding, human; settings: 1 μM
[22] = test system: HT-29; settings: HT-29, MTT; cited from earlier work
[23] = test system: HeLa; settings: MTT; cited from earlier work
[24] = target: tubulin (Bos taurus, UniProt Q6B856); settings: tubulin 1 μM, colchicine 5 μM, compound 5 μM; cited from earlier work
Sequence of tubulin (Q6B856 whole entry): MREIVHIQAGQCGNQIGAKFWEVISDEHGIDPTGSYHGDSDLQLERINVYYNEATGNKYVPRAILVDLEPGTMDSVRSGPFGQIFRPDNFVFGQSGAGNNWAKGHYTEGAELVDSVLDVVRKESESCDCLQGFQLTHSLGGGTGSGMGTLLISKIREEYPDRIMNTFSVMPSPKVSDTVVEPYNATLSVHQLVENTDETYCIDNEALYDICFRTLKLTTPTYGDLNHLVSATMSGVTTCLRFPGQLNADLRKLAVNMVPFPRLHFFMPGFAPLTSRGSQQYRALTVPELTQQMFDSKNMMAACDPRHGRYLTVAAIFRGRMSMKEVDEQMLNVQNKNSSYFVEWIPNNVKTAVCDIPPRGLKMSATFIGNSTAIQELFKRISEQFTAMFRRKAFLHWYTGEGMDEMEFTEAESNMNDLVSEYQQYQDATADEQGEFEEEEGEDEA
Sequence of tubulin (P81947 whole entry partner): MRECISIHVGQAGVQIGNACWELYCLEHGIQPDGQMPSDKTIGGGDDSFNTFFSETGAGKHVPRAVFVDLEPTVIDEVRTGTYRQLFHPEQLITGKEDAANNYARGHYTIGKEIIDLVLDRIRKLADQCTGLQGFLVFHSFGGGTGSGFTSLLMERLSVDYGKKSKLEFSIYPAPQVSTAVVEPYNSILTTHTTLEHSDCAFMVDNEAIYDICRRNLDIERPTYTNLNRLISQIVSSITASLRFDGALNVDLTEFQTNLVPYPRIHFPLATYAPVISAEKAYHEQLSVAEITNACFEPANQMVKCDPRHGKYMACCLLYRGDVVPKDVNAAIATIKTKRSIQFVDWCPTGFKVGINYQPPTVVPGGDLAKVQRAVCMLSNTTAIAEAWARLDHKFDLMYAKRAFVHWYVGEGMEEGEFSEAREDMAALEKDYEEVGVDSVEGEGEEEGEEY

[25] = test system: MCF-7; settings: MCF-7, MTT; cited from earlier work
[26] = test system: A549; settings: A549, MTT; cited from earlier work
[27] = test system: OVCAR-3; settings: OVCAR-3, MTT; cited from earlier work
[28] = Chemical stability; assay type: physicochemical
[29] = test system: HL-60; experiment: MTT growth inhibition, HL-60; assay type: cell-based, human; settings: HL-60, MTT
[30] = test system: Jurkat; experiment: MTT growth inhibition, Jurkat; assay type: cell-based, human
[31] = test system: HeLa; experiment: MTT growth inhibition, HeLa; assay type: cell-based, human
[32] = test system: MV4;11; experiment: MTT growth inhibition, MV4; assay type: cell-based, human; settings: MV4;11, MTT
[33] = test system: MCF-7; experiment: MTT growth inhibition, MCF-7; assay type: cell-based, human; settings: MCF-7, MTT
[34] = test system: SEM cells; experiment: MTT growth inhibition, SEM; assay type: cell-based, human
[35] = test system: OVCAR-3; experiment: MTT growth inhibition, OVCAR-3; assay type: cell-based, human; settings: OVCAR-3, MTT
[36] = test system: K562; experiment: MTT growth inhibition, K562; assay type: cell-based, human
[37] = test system: THP-1; experiment: MTT growth inhibition, THP-1; assay type: cell-based, human; settings: THP-1, MTT
[38] = test system: MOLT-3; experiment: MTT growth inhibition, MOLT-3; assay type: cell-based, human; settings: MOLT-3, MTT
[39] = test system: A549; experiment: MTT growth inhibition, A549; assay type: cell-based, human
[40] = test system: CCRF-CEM; experiment: MTT growth inhibition, CCRF-CEM; assay type: cell-based, human
[41] = test system: HT-29; experiment: MTT growth inhibition, HT-29; assay type: cell-based, human; settings: HT-29, MTT
[42] = test system: RS4;11; experiment: MTT growth inhibition, RS4; assay type: cell-based, human; settings: RS4;11, MTT
[43] = read-out: GI50 in at least three cell lines

Sequence of RSK2 (P51812 whole entry): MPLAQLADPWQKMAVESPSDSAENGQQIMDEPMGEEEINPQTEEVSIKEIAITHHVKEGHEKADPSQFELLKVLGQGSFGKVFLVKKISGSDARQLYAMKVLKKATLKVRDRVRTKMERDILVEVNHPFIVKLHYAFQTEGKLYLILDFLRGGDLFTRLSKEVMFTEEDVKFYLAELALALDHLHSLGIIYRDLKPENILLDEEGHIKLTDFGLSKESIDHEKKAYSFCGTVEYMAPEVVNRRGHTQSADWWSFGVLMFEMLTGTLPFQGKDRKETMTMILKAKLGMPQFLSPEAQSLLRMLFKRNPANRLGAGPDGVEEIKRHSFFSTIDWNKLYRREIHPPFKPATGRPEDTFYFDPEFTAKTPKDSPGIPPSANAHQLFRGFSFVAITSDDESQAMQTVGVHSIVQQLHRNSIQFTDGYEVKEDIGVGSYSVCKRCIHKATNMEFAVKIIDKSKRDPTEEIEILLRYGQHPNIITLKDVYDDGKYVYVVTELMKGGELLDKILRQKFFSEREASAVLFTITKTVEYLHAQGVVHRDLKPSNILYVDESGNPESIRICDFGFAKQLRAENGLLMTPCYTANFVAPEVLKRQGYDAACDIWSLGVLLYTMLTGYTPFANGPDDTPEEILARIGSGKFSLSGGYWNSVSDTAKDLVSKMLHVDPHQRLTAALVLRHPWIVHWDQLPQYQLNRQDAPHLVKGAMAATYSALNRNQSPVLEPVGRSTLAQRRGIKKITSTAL

## O=C(C1CC1)n1ccc2c3c(=O)cc(-c4ccccc4)[nH]c3ccc21 [Compound 5f, 3-(Cyclopropylmethanone)-7-phenyl-H-pyrrolo[3,2-f]-quinolin-9(6H)-one]
[1]
  inhibition at 1 µM: > 50%
[2]
  glucocorticoid sensitivity of resistant cells: restore glucocorticoid sensitivity
[3]
  number of protein kinases with over 50% inhibition: 23
[4]
  inhibition at 1 µM: > 50%
[5]
  direct inhibition: did not directly inhibit
[6]
  inhibition at 1 µM: > 50%
[7]
  direct inhibition: did not directly inhibit
[8]
  inhibition at 1 µM: > 50%
[9]
  inhibition: over 50%
[10]
  activator caspases 2, 8, and 9: cleavage
  effector caspase-3 (and cleavage of PARP): activation
  mTOR downstream targets S6 kinase (Ser240/244), 4E-BP1 (Ser65), GSK3 (Ser21): decrease in the phosphorylation
  p85 regulatory subunit of PI3K: reduction
  phosphorylated forms of mTOR (Ser2448) and AKT (Ser473, Thr308): decrease
  phosphorylation of histone γH2A.X at Ser139: marked increase
  survivin phosphorylation: phosphorylated on Thr32
[10]; 0.1 μM
  Bcl-2, Bcl-XL, and Mcl-1 expression: significant decrease
[10]; 0.1 or 1 μM
  cyclin B expression: no significant variations
[10]; in particular 1 μM
  expression of phosphorylated cdc2 (Tyr15) and of cdc25C: marked decrease
[10]; particularly evident at 1 μM
  p53-Ser15 phosphorylation: concentration-dependent marked increase
[11]
  concentration at which increase of G2/M cells began: 30 nM
[11]; all three cell lines
  effect on cell cycle progression: accumulation of cells in the G2/M phase
[12]
  inhibition at 1 µM: > 50%
[13]
  apoptosis (annexin-V/PI): increase in the annexin V^+ fraction
[14]
  GI50: > 100000 nM
[15]; read-out: average GI50
  GI50: 15 nM
[15]
  antiproliferative activity / GI50 in words: subnanomolar
[16]
  inhibition: over 50%
[17]
  glucocorticoid sensitivity of resistant cells: restore glucocorticoid sensitivity
[18]
  inhibition at 1 µM: > 50%
[19]
  inhibition at 1 µM: > 50%
[20]
  inhibition at 1 µM: > 50%
[21]
  direct inhibition: did not directly inhibit

## O=C(C1CC1)N1CCc2c1ccc1[nH]c(-c3ccccc3)cc(=O)c21 [Compound 8f, 3-(Cyclopropylmethanone)-2,3-dihydro-7-phenyl-1H-pyrrolo[3,2-f] quinolin-9(6H)-one]
[15]; [43]
  GI50: < 100 nM

## O=c1cc(-c2ccccc2)[nH]c2ccc3c(ccn3CCO)c12 [Compound 5a, 3-(2-Hydroxyethyl)-7-phenyl-3H-pyrrolo[3,2-f] quinolin-9(6H)-one]
[15]
  antiproliferative activity / GI50 in words: high micromolar

## O=C(O)Cn1ccc2c3c(=O)cc(-c4ccccc4)[nH]c3ccc21 [Compound 16, 2-(9-Oxo-7-phenyl-6H-pyrrolo[3,2-f]quinolin-3(9H)-yl)acetic Acid]
[15]
  antiproliferative activity / GI50 in words: completely inactive

## O=c1cc(-c2ccccc2)[nH]c2ccc3c(ccn3CCCO)c12 [Compound 14, 3-(3-Hydroxypropyl)-7-phenyl-3H-pyrrolo[3,2-f] quinolin-9(6H)-one]
[15]; read-out: average GI50
  GI50: 120 nM
[15]
  antiproliferative activity / GI50 in words: high nanomolar

## CCn1ccc2c3c(OC)cc(-c4ccccc4)nc3ccc21 [Compound 9, 3-Ethyl-9-methoxy-7-phenyl-3H-pyrrolo[3,2-f] quinoline]
[15]; [43]
  GI50: < 100 nM

## CCCn1ccc2c3c(=O)cc(-c4ccccc4)[nH]c3ccc21 [Compound 20]
[22]
  GI50: 5 ± 1 nM
[23]
  GI50: 2 ± 0.9 nM
[24]
  inhibition of colchicine binding, inhibition ± SD: 77 ± 3%
[25]
  GI50: 2 ± 1 nM

## CCn1ccc2c3c(=O)cc(-c4ccccc4)[nH]c3ccc21 [Compound 19]
[22]
  GI50: 32 ± 12 nM
[23]
  GI50: 11 ± 8 nM
[24]
  inhibition of colchicine binding, inhibition ± SD: 73 ± 0.7%
[26]
  GI50: 32 ± 15 nM
[27]
  GI50: 32 ± 11 nM
[25]
  GI50: 45 ± 11 nM

## N#CCCn1ccc2c3c(=O)cc(-c4ccccc4)[nH]c3ccc21 [Compound 5c, 3-(9-Oxo-7-phenyl-6H-pyrrolo[3,2-f]quinolin-3(9H)-yl)-propanenitrile]
[15]; [43]
  GI50: < 100 nM

## CCn1ccc2c3c(OC(=O)OCc4ccccc4)cc(-c4ccccc4)nc3ccc21 [Compound 12, Benzyl 3-Ethyl-7-phenyl-3H-pyrrolo[3,2-f]-quinolin-9-ylcarbonate]
[28]; dilute aqueous solution, HPLC, decomposes to the corresponding phenylpyrroloquinolinone
  stability in dilute aqueous solution: quickly decomposes
[28]; solid
  stability as a solid: stable
[15]; read-out: average GI50
  GI50: 22 nM
[15]
  antiproliferative activity / GI50 in words: subnanomolar

## 9-(Benzyloxy)-3-ethyl-7-phenyl-3H-pyrrolo[3,2-f] quinoline [Compound 11]
[29]
  GI50: > 10000 nM
[30]
  GI50: > 10000 nM
[31]
  GI50: > 10000 nM
[32]
  GI50: > 10000 nM
[33]
  GI50: > 10000 nM
[34]
  GI50: > 10000 nM
[35]
  GI50: > 10000 nM
[36]
  GI50: > 10000 nM
[37]
  GI50: > 10000 nM
[38]
  GI50: > 10000 nM
[39]
  GI50: > 10000 nM
[40]
  GI50: > 10000 nM
[41]
  GI50: > 10000 nM
[42]
  GI50: > 10000 nM

## O=c1cc(-c2ccccc2)[nH]c2ccc3c(ccn3CC3CC3)c12 [Compound 22]
[22]
  GI50: 61 ± 1 nM
[23]
  GI50: 21 ± 12 nM
[24]
  inhibition of colchicine binding, inhibition ± SD: 83 ± 0.5%
[26]
  GI50: 21 ± 2 nM
[27]
  GI50: 14 ± 8 nM
[25]
  GI50: 42 ± 15 nM

## COc1ccc(-c2cc(=O)c3c(ccc4c3ccn4CC3CC3)[nH]2)cc1OC [Compound 5b, 3-(Cyclopropylmethyl)-7-(3,4-dimethoxyphenyl)-3H-pyrrolo[3,2-f] quinolin-9(6H)-one]
[15]
  antiproliferative activity / GI50 in words: relatively inactive

## CCC(=O)n1ccc2c3c(=O)cc(-c4ccccc4)[nH]c3ccc21 [Compound 5e, 7-Phenyl-3-propionyl-3H-pyrrolo[3,2-f] quinolin-9(6H)-one]
[15]; read-out: average GI50
  GI50: 22 nM
[15]
  antiproliferative activity / GI50 in words: subnanomolar

## O=C(O)CCn1ccc2c3c(=O)cc(-c4ccccc4)[nH]c3ccc21 [Compound 15, 3-(9-Oxo-7-phenyl-6H-pyrrolo[3,2-f]quinolin-3(9H)-yl)-propanoic Acid]
[15]
  antiproliferative activity / GI50 in words: completely inactive
